≈ marks a conversion by molar mass, not a printed value.
Columns and labels:
Candida albicans [1] = experiment: Growth inhibition of Candida albicans ATCC 90028 at 0.0313 ug/ml incubated for 4 hrs at 35 degC by broth microdilution method relative to control; type: functional; details: ATCC 90028, 4 h, read-out: GI
Candida albicans [2] = experiment: Fungicidal activity against Candida albicans ATCC 90028 assessed as drug level causing 3 fold reduction in bacterial count after 48 hrs at 35 degC; type: functional; details: ATCC 90028, 48 h
Candida albicans [3] = experiment: Growth inhibition of Candida albicans ATCC 90028 at 0.5 ug/ml incubated for 4 hrs at 35 degC by broth microdilution method relative to control; type: functional; details: ATCC 90028, 4 h, read-out: GI
Candida albicans [4] = experiment: Growth inhibition of Candida albicans ATCC 90028 at 16 ug/ml incubated for 18 hrs at 35 degC by broth microdilution method relative to control; type: functional; details: ATCC 90028, 18 h, read-out: GI
MCF7 [5] = experiment: Antiproliferative activity against human MCF7 cells assessed as cell viability at 50 uM after 72 hrs by MTT assay; type: functional; details: MCF7, 72 h, read-out: Activity
Summary of the method: (§1)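 MTT viability assay in CCRF-CEM and MCF-7 cells after 72 h exposure at 25, 50, 100 and 200 µM. Results are relative to control cells without inhibitor in 0.5% DMSO. Done in triplicate; values are means ± SD of three independent experiments.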

Candida albicans [6] = experiment: Growth inhibition of Candida albicans ATCC 90028 at 0.0625 ug/ml incubated for 18 hrs at 35 degC by broth microdilution method relative to control; type: functional; details: ATCC 90028, 18 h, read-out: GI
Candida albicans [7] = experiment: Growth inhibition of Candida albicans ATCC 90028 at 0.25 ug/ml incubated for 4 hrs at 35 degC by broth microdilution method relative to control; type: functional; details: ATCC 90028, 4 h, read-out: GI
Vero [8] = experiment: Cytotoxicity in African green monkey Vero cells at 256 ug/ml incubated for 3 to 18 hrs by XTT assay; type: cell-based; details: chlorocebus sabaeus
Candida albicans [9] = experiment: Growth inhibition of Candida albicans ATCC 90028 at 16 ug/ml incubated for 48 hrs at 35 degC by broth microdilution method relative to control; type: functional; details: ATCC 90028, 48 h, read-out: GI
[10] = Toxicity in Galleria mellonella larvae infected with Candida albicans ATCC 90028 infected with 31 uM compound pre-treated cell suspensions assessed as survival incubated in dark for 144 hrs at 30 degC and measured every 24 hrs; type: organism-based; details: in vivo
MCF7 [11] = experiment: Antiproliferative activity against human MCF7 cells assessed as cell viability at 25 uM after 72 hrs by MTT assay; type: functional; details: MCF7, 72 h, read-out: Activity; summary of the method: as §1
Candida albicans [12] = experiment: Growth inhibition of Candida albicans ATCC 90028 at 2 ug/ml incubated for 18 hrs at 35 degC by broth microdilution method relative to control; type: functional; details: ATCC 90028, 18 h, read-out: GI
Vero [13] = experiment: Cytotoxicity in African green monkey Vero cells up to 64 ug/ml incubated for 3 to 18 hrs by XTT assay; type: cell-based; details: chlorocebus sabaeus
Candida albicans [14] = experiment: Inhibition of biofilm formation of Candida albicans ATCC 90028 after 48 hrs by XTT assay; type: functional, organism-based; details: ATCC 90028, 48 h
Candida albicans [15] = experiment: Growth inhibition of Candida albicans ATCC 90028 at 4 uM incubated for 48 hrs at 35 degC by broth microdilution method relative to control; type: functional; details: ATCC 90028, 48 h
Candida albicans [16] = experiment: Growth inhibition of Candida albicans ATCC 90028 at 4 ug/ml incubated for 18 hrs at 35 degC by broth microdilution method relative to control; type: functional; details: ATCC 90028, 18 h, read-out: GI
Candida albicans [17] = experiment: Growth inhibition of Candida albicans ATCC 90028 at 0.0313 ug/ml incubated for 18 hrs at 35 degC by broth microdilution method relative to control; type: functional; details: ATCC 90028, 18 h, read-out: GI
MCF7 [18] = experiment: Antiproliferative activity against human MCF7 cells assessed as cell viability at 200 uM after 72 hrs by MTT assay; type: functional; details: MCF7, 72 h, read-out: Activity; summary of the method: as §1
Candida albicans [19] = experiment: Growth inhibition of Candida albicans ATCC 90028 at 0.125 ug/ml incubated for 4 hrs at 35 degC by broth microdilution method relative to control; type: functional; details: ATCC 90028, 4 h, read-out: GI
CCRF-CEM [20] = experiment: Antiproliferative activity against human CCRF-CEM cells assessed as cell viability at 50 uM after 72 hrs by MTT assay; type: functional; details: read-out: Activity; summary of the method: as §1
Candida albicans [21] = experiment: Inhibition of cell adhesion of Candida albicans ATCC 90028 to African green monkey Vero cells at 0.0625 ug/ml relative to untreated control; type: functional; details: ATCC 90028, Vero
Candida albicans [22] = experiment: Growth inhibition of Candida albicans ATCC 90028 at 1 ug/ml incubated for 18 hrs at 35 degC by broth microdilution method relative to control; type: functional; details: ATCC 90028, 18 h, read-out: GI
Candida albicans [23] = experiment: Fungicidal activity against Candida albicans ATCC 90028 assessed as log reduction in cell viability at 16 ug/ml after 48 hrs at 35 degC; type: functional
Summary of the method: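 MFC assay on C. albicans ATCC 90028 following M27-A3, at the molar equivalent of 16 µg/mL. CFU of treated cells were compared with CFU of the untreated inoculum. Activity is given as lg R = lg CFU/mL control − lg CFU/mL treated, and lg R ≥3 was defined as fungicidal. Values are means of two independent experiments.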

Candida albicans [24] = experiment: Inhibition of cell adhesion of Candida albicans ATCC 90028 to African green monkey Vero cells at 2 ug/ml relative to untreated control; type: functional; details: ATCC 90028, Vero
Candida albicans [25] = experiment: Growth inhibition of Candida albicans ATCC 90028 at 8 ug/ml incubated for 18 hrs at 35 degC by broth microdilution method relative to control; type: functional; details: ATCC 90028, 18 h, read-out: GI
Candida albicans [26] = experiment: Growth inhibition of Candida albicans ATCC 90028 at 1 ug/ml incubated for 4 hrs at 35 degC by broth microdilution method relative to control; type: functional; details: ATCC 90028, 4 h, read-out: GI
MCF7 [27] = experiment: Antiproliferative activity against human MCF7 cells after 72 hrs by MTT assay; type: functional, cell-based; details: MCF7, 72 h
Summary of the method: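 EC50 was derived from a repeat 72 h MTT assay in CCRF-CEM or MCF-7 cells. It is the concentration killing 50% of tumour cells compared with control cells incubated without inhibitor in 0.5% DMSO.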

Candida albicans [28] = experiment: Growth inhibition of Candida albicans ATCC 90028 at 8 ug/ml incubated for 48 hrs at 35 degC by broth microdilution method relative to control; type: functional; details: ATCC 90028, 48 h, read-out: GI
CCRF-CEM [29] = experiment: Antiproliferative activity against human CCRF-CEM cells assessed as cell viability at 25 uM after 72 hrs by MTT assay; type: functional; details: read-out: Activity; summary of the method: as §1
Candida albicans [30] = experiment: Growth inhibition of Candida albicans ATCC 90028 at 0.125 ug/ml incubated for 18 hrs at 35 degC by broth microdilution method relative to control; type: functional; details: ATCC 90028, 18 h, read-out: GI
Candida albicans [31] = experiment: Growth inhibition of Candida albicans ATCC 90028 at 0.5 ug/ml incubated for 18 hrs at 35 degC by broth microdilution method relative to control; type: functional; details: ATCC 90028, 18 h, read-out: GI
Candida albicans [32] = experiment: Growth inhibition of Candida albicans ATCC 90028 at 0.25 ug/ml incubated for 18 hrs at 35 degC by broth microdilution method relative to control; type: functional; details: ATCC 90028, 18 h, read-out: GI
MCF7 [33] = experiment: Antiproliferative activity against human MCF7 cells assessed as cell viability at 100 uM after 72 hrs by MTT assay; type: functional; details: MCF7, 72 h, read-out: Activity; summary of the method: as §1
Candida albicans [34] = experiment: Antifungal activity against Candida albicans ATCC 90028 assessed as reduction in cell viability at 1022.5 to 0.06 uM after 48 hrs in presence of ergosterol by XTT assay; type: functional; details: ATCC 90028, 48 h
Candida albicans [35] = experiment: Inhibition of cell adhesion of Candida albicans ATCC 90028 to African green monkey Vero cells at 16 ug/ml relative to untreated control; type: functional; details: ATCC 90028, Vero

Structure (SMILES)	inhibition of growth at 0.0313 µg/mL (Candida albicans [1])	MFC (Candida albicans [2])	inhibition of growth at 0.5 µg/mL (Candida albicans [3])	inhibition of growth at 16 µg/mL (Candida albicans [4])	viability at 50 µM (MCF7 [5])	inhibition of growth at 0.0625 µg/mL (Candida albicans [6])	inhibition of growth at 0.25 µg/mL (Candida albicans [7])	Activity (Vero [8])	inhibition of growth at 16 µg/mL (Candida albicans [9])	survival at 24 h, 31 µM [10]	viability at 25 µM (MCF7 [11])	inhibition of growth at 2 µg/mL (Candida albicans [12])	Activity (Vero [13])	IC50 (Candida albicans [14])	MIC (Candida albicans [15])	inhibition of growth at 4 µg/mL (Candida albicans [16])	inhibition of growth at 0.0313 µg/mL (Candida albicans [17])	viability at 200 µM (MCF7 [18])	inhibition of growth at 0.125 µg/mL (Candida albicans [19])	viability at 50 µM (CCRF-CEM [20])	also measured
CC(Cn1cnc2c1c(=O)n(C)c(=O)n2C)OCc1cn(CCCn2nc3c(Br)c(Br)c(Br)c(Br)c3n2)nn1 (stereo not given)	99.1%	5 µM (≈ 3.97 µg/mL)	99.1%	100%	59.8%	99.2%	99.1%	Toxic	100%	90 to 100%	58.3%	99.9%	Non-Toxic	20 µM	10 µM (≈ 7.94 µg/mL)	100%	99.1%	53.7%	99%	0%	inhibition at 0.0625 µg/mL (Candida albicans [21]): 89%; inhibition of growth at 1 µg/mL (Candida albicans [22]): 99.4%; log(activity) (Candida albicans [23]): 8; inhibition at 2 µg/mL (Candida albicans [24]): 89%; inhibition of growth at 8 µg/mL (Candida albicans [25]): 100%; inhibition of growth at 1 µg/mL (Candida albicans [26]): 99.1%; EC50 (MCF7 [27]): 80 µM; inhibition of growth at 8 µg/mL (Candida albicans [28]): 99.9%; viability at 25 µM (CCRF-CEM [29]): 0%; inhibition of growth at 0.125 µg/mL (Candida albicans [30]): 99.1%; inhibition of growth at 0.5 µg/mL (Candida albicans [31]): 99.2%; inhibition of growth at 0.25 µg/mL (Candida albicans [32]): 99.4%; viability at 100 µM (MCF7 [33]): 59.1%; MIC (Candida albicans [34]): 8 µM; inhibition at 16 µg/mL (Candida albicans [35]): 100%
CC(CN1c2ccccc2Sc2ccccc21)OC(=O)OC(C)Cn1cnc2c1c(=O)n(C)c(=O)n2C (stereo not given)	99.2%	15 µM (≈ 7.82 µg/mL)	99.1%	100%	38.3%	99.7%	99%	Toxic	100%	90 to 100%	58.8%	100%	Non-Toxic	248 µM	4 µM (≈ 2.09 µg/mL)	100%	99.6%	20.8%	99.1%	7.9%	inhibition at 0.0625 µg/mL (Candida albicans [21]): 89%; inhibition of growth at 1 µg/mL (Candida albicans [22]): 100%; log(activity) (Candida albicans [23]): 8; inhibition at 2 µg/mL (Candida albicans [24]): 89%; inhibition of growth at 8 µg/mL (Candida albicans [25]): 100%; inhibition of growth at 1 µg/mL (Candida albicans [26]): 99.5%; EC50 (MCF7 [27]): 80 µM; inhibition of growth at 8 µg/mL (Candida albicans [28]): 100%; viability at 25 µM (CCRF-CEM [29]): 22.1%; inhibition of growth at 0.125 µg/mL (Candida albicans [30]): 99.9%; inhibition of growth at 0.5 µg/mL (Candida albicans [31]): 99.9%; inhibition of growth at 0.25 µg/mL (Candida albicans [32]): 99.9%; viability at 100 µM (MCF7 [33]): 27.1%; MIC (Candida albicans [34]): 38 µM; inhibition at 16 µg/mL (Candida albicans [35]): 100%

— ChEMBL document CHEMBL4229342, “Synthesis of novel proxyphylline derivatives with dual Anti-Candida albicans and anticancer activity” (Eur J Med Chem, 2018)
